Source: PubChem BioAssay (The Scripps Research Institute Molecular Screening Center)
OX1R antag-1: antagonists of human orexin 1 receptor (OX1R); 330,000 tested, 1.8% active; AID 485270; O43613; inhibition, % at 6.6 µM; OX1R-expressing cells, FRET antagonist read-out; in the data active = inhibition mostly above about 38%, no sharp cut-off; inactive = mostly below about 40%;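 also: 0% = agonist challenge alone and 100% = reference antagonist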
Target sequence (O43613 whole entry, looked up): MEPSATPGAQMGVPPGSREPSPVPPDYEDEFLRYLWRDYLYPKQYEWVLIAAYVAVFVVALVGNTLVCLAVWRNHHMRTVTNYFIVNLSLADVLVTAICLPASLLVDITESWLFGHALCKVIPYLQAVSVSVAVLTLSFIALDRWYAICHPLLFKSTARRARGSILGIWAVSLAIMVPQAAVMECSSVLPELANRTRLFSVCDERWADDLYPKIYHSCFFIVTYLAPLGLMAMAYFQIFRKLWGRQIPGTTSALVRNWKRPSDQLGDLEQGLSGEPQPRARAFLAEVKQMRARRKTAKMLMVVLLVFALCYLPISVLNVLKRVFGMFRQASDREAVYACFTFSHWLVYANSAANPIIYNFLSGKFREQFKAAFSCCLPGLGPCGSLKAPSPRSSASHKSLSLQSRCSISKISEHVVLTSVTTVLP
CHO-K1 Ca antag: counter-screen for M1 antagonists: effect in parental CHO-K1 cells; ATP-induced calcium, Fluo-8 fluorescence; inhibition, % at 3 µM; 360,000 tested, 0.6% active;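 active = inhibition above a per-plate cutoff, the plate's mean sample inhibition plus 3 SD, cut at about 24% in these data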;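 also: 0% = DMSO plus EC80 ATP and 100% = DMSO alone without ATP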
OX1R antag-2: antagonists of human orexin 1 receptor. O43613. inhibition, % at 5 µM. AID 434989. CHO/OX1R cells, Fluo-8 calcium fluorescence, orexin A. 330,000 tested, 0.43% active;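 active = inhibition above its plate's threshold, mean inhibition of all tested compounds on the plate plus 3 SD, cut at about 37% in these data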;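 also: 0% = orexin A challenge wells and 100% = SB-334867-A antagonist wells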
M1 ag parental: counter-screen for M1 agonists: effect in parental CHO-K1 cells; activation, % at 3 µM; 360,000 tested, 0.48% active; Fluo-8 calcium fluorescence; scaled to maximal ATP response, vehicle zero; in the data active = activation above about 15%;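 also: untransfected CHO-K1 host cells lacking M1 receptor as counterscreen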
CHO-K1 Ca PAM: M1 PAM counterscreen hit in parental CHO-K1 cells | activation, % at 3 µM | AID 602247 | 360,000 tested, 0.02% active | ATP EC20, Fluo-8 calcium fluorescence; 0% at ATP EC20, 100% at ATP max;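 active = activation above the run cutoff, the mean activation of all test compounds plus 3 SD, cut at about 40% in these data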;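 also: peak over basal fluorescence ratio in a 140 s read after ATP addition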
CHO parental Ca: counter-screen: ATP calcium response change in parental CHO cells | parental CHO-K1, ATP-induced calcium, Fluo-8 fluorescence | inhibition, % at 5.6 µM | 330,000 tested, 0.63% active;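 active = inhibition above that plate's mean sample inhibition plus 3 SD, cut at about 26% in these data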;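 also: 0% = ATP-challenged DMSO wells and 100% = DMSO wells without ATP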
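Assay system – parental CHO cells · Reagent – ATP stimulus · Detection – intracellular calcium via Fluo-8 no-wash fluorescent dye · Evaluation – percent inhibition of ATP-evoked calcium rise, normalized to controls · Controls – ATP wells versus no-ATP DMSO wells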
Active calls of the source: *. Most compounds without a hit are left out; they make up all but 2.9% or so of the library.

Cc1ccc(S(=O)(=O)N2CCN(S(=O)(=O)N3CCC(C)CC3)CC2)cc1C was read as OX1R antag-1 -1, CHO-K1 Ca antag -15, OX1R antag-2 -8, M1 ag parental 1, CHO-K1 Ca PAM 10 and CHO parental Ca -11.
`O=C(COC(=O)CCCOc1ccccc1)NNC(=O)c1ccc([N+](=O)[O-])cc1` gave OX1R antag-1 42, CHO-K1 Ca antag -13, OX1R antag-2 -11, M1 ag parental 3, CHO-K1 Ca PAM 23 and CHO parental Ca -1.
Cc1ccccc1-n1nc2c(c1NC(=O)c1cc3ccccc3oc1=O)CS(=O)C2 (centres undefined) was read as OX1R antag-1 46*, CHO-K1 Ca antag -4, OX1R antag-2 -14, M1 ag parental 3, CHO-K1 Ca PAM 19 and CHO parental Ca -14.
Screening O=C(Nc1ncn[nH]1)c1ccc([N+](=O)[O-])cc1[N+](=O)[O-] returned OX1R antag-1 53*, CHO-K1 Ca antag -3, OX1R antag-2 -10, M1 ag parental 0, CHO-K1 Ca PAM 18 and CHO parental Ca -12.
Screening O=C(NCC(c1ccc(F)cc1)N1CCOCC1)c1ccc([N+](=O)[O-])o1 (centres undefined) returned OX1R antag-1 48*, CHO-K1 Ca antag 1, OX1R antag-2 9, M1 ag parental 0, CHO-K1 Ca PAM -25 and CHO parental Ca -2.
Screening COc1ccc(NC(=O)c2cc(-c3ccc(C)c(C)c3O)n[nH]2)cc1Cl returned OX1R antag-1 50*, CHO-K1 Ca antag 11, OX1R antag-2 0, M1 ag parental 10, CHO-K1 Ca PAM -6 and CHO parental Ca 24.
`NS(=O)(=O)c1ccc(N=Nc2c[nH]c(=O)c(O)c2)cc1` gave OX1R antag-1 42*, CHO-K1 Ca antag -16, OX1R antag-2 5, M1 ag parental 4, CHO-K1 Ca PAM 13 and CHO parental Ca 3.
For O=C(Nc1ccc2[nH]c(=O)[nH]c2c1)c1ccc([N+](=O)[O-])o1 the results were OX1R antag-1 43*, CHO-K1 Ca antag -5, OX1R antag-2 -2, M1 ag parental -1, CHO-K1 Ca PAM 6 and CHO parental Ca -7.
For CCOC(=O)c1sc(NC(=O)CSc2n[nH]c(-c3ccccc3)n2)c(C#N)c1C the results were OX1R antag-1 39, CHO-K1 Ca antag 27*, OX1R antag-2 46*, M1 ag parental 10, CHO-K1 Ca PAM 1 and CHO parental Ca 40*.
For COc1ccc(C(=O)NC2CC(C)(C)Cc3c2cnn3-c2ccccc2C)c(OC)c1OC (centres undefined) the results were OX1R antag-1 20, CHO-K1 Ca antag 1, OX1R antag-2 -40, M1 ag parental 1, CHO-K1 Ca PAM 15 and CHO parental Ca -11.
`COC(=O)c1[nH]c2cccc(OC)c2c1NC(=O)CN1CCOCC1` gave OX1R antag-1 17, CHO-K1 Ca antag 10, OX1R antag-2 -12, M1 ag parental 1, CHO-K1 Ca PAM -4 and CHO parental Ca -12.
`CCOC(=O)c1sc(NC(=O)Nc2ccc(Cl)cc2)cc1C` gave OX1R antag-1 86*, CHO-K1 Ca antag 46*, OX1R antag-2 67*, M1 ag parental 13, CHO-K1 Ca PAM -5 and CHO parental Ca 79*.
`COCCNC(=O)C1CC(c2ccc([N+](=O)[O-])cc2)=NO1` (centres undefined) gave OX1R antag-1 69*, CHO-K1 Ca antag -4, OX1R antag-2 -1, M1 ag parental 0, CHO-K1 Ca PAM -6 and CHO parental Ca -4.
`O=C1N=C(N2CCOCC2)S/C1=C/c1cc2c(cc1[N+](=O)[O-])OCO2` gave OX1R antag-1 40, CHO-K1 Ca antag -4, OX1R antag-2 -7, M1 ag parental 1, CHO-K1 Ca PAM 1 and CHO parental Ca -22.
For O=C(CC12CC3CC(CC(C3)C1)C2)Nc1nncs1 the results were OX1R antag-1 7, CHO-K1 Ca antag -2, OX1R antag-2 -27, M1 ag parental 0, CHO-K1 Ca PAM -12 and CHO parental Ca -11.
CCCc1c(-c2ccc(Cl)cc2)ncn1Cc1ccccc1OC was read as CHO-K1 Ca antag 3, M1 ag parental 16* and CHO-K1 Ca PAM 9.
Screening O=C1c2cccc(O)c2C(=O)c2c(O)cc(CO)cc21 returned OX1R antag-1 48*, OX1R antag-2 10 and CHO parental Ca -1.
COc1ccc([N+](=O)[O-])cc1N(CC(=O)O)S(C)(=O)=O was read as OX1R antag-1 16, CHO-K1 Ca antag 9, OX1R antag-2 -18, M1 ag parental 0, CHO-K1 Ca PAM -4 and CHO parental Ca 3.
`Cc1cc(C)nc(NS(=O)(=O)c2ccc(NC(=O)Cc3ccccc3)cc2)n1` gave OX1R antag-1 8, CHO-K1 Ca antag 24*, OX1R antag-2 -18, M1 ag parental 5, CHO-K1 Ca PAM -10 and CHO parental Ca -13.
`N#Cc1cccnc1N1CCN(C(=O)c2cccc3c2C(=O)c2ccc(Cl)cc2S3(=O)=O)CC1` gave OX1R antag-1 34*, CHO-K1 Ca antag -14, OX1R antag-2 -19, M1 ag parental 2, CHO-K1 Ca PAM 10 and CHO parental Ca -24.
`C[C@@H](C(=O)Nc1ccc2ccccc2c1)[C@H]1C[C@]1(C)[C@H](NC(=O)c1cnccn1)c1ccccc1` gave OX1R antag-1 69*, CHO-K1 Ca antag -8, OX1R antag-2 27, M1 ag parental -1, CHO-K1 Ca PAM 5 and CHO parental Ca -28.
`CNC(=S)N/N=C1\C(=O)c2cccc3cccc1c23` gave OX1R antag-1 58, CHO-K1 Ca antag -13, OX1R antag-2 -17, M1 ag parental 1, CHO-K1 Ca PAM 29 and CHO parental Ca -19.
For CCc1nn(CC(=O)NCCCc2ccccc2)c(=O)c2cc3cc(F)ccc3n12 the results were OX1R antag-1 10, CHO-K1 Ca antag -6, OX1R antag-2 -30, M1 ag parental 1, CHO-K1 Ca PAM 16 and CHO parental Ca -1.
Cc1ccc(NC(=O)COC(=O)c2ccccc2F)cc1S(=O)(=O)N1CCCCC1 was read as CHO-K1 Ca antag -10, M1 ag parental 7 and CHO-K1 Ca PAM -13.
`Cc1ccc(NC(=O)c2cc(-c3ccc(C)c(C)c3O)n[nH]2)cc1C` gave OX1R antag-1 14, CHO-K1 Ca antag 4, OX1R antag-2 -8, M1 ag parental 0, CHO-K1 Ca PAM -13 and CHO parental Ca 1.
Screening Cc1csc(=O)n1CCC(=O)OCC(=O)Nc1cc(Cl)ccc1[N+](=O)[O-] returned OX1R antag-1 53*, CHO-K1 Ca antag 5, OX1R antag-2 -18, M1 ag parental 1, CHO-K1 Ca PAM -21 and CHO parental Ca -8.
